Measured values taken from ChEMBL document CHEMBL1123369, “Synthesis and structure-activity relationships of new arylfluoronaphthyridine antibacterial agents” (1986).
Converted amounts (≈) assume the structure as drawn.

Assays:
Type in all cases: functional
Acinetobacter sp. = test: In vitro antibacterial activity against Acinetobacter species CMX669
How it was run: (§1)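 Twofold agar dilution in brain-heart infusion agar, test range 200 to 0.005 µg/mL, made from a 2000 µg/mL stock. Organisms grown overnight in BHI broth at 36 °C. About 10⁴ organisms inoculated per plate, then incubated 18 h at 36 °C. MIC taken as the lowest concentration giving no visible growth.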

Escherichia coli = test: In vitro antibacterial activity against Escherichia coli Juhl; how it was run: as §1
Klebsiella aerogenes = test: In vitro antibacterial activity against Enterobacter aerogenes ATCC 13048; how it was run: as §1
Klebsiella pneumoniae = test: In vitro antibacterial activity against Klebsiella pneumoniae 8045; how it was run: as §1
Pseudomonas aeruginosa [1] = test: In vitro antibacterial activity against Pseudomonas aeruginosa 5007; how it was run: as §1
Pseudomonas aeruginosa [2] = test: In vitro antibacterial activity against Pseudomonas aeruginosa K799/WT; how it was run: as §1
Streptococcus pyogenes = test: In vitro antibacterial activity against Streptococcus pyogenes 930; how it was run: as §1
Staphylococcus aureus [3] = test: In vitro antibacterial activity against Staphylococcus aureus ATCC 6538P; how it was run: as §1
Enterococcus faecium = test: In vitro antibacterial activity against Streptococcus faecium ATCC 8043; how it was run: as §1
Staphylococcus aureus [4] = test: In vitro antibacterial activity against Staphylococcus aureus CMX 686B; how it was run: as §1
[5] = system: Staphylococcus epidermidis; test: In vitro antibacterial activity against Staphylococcus epidermidis 3519; how it was run: as §1
Mus musculus [6] = test: In vivo dose(po) inhibiting systemic infections caused by Escherichia coli Juhl in mice.
How it was run: (§2)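 CF-1 female mice, about 20 g. Infected ip with 0.5 mL of an 18-h BHI culture diluted in 5% hog gastric mucin to 100× LD₅₀. LD₅₀ set by 10-fold dilutions (Reed–Muench, day 6). Compound given in water or dilute NaOH, sc or po, total dose split at 1 and 5 h post-infection. At least 3 dose levels, 10 mice each. Deaths followed 6 days. ED₅₀ from day-6 cumulative mortality by trimmed Logit, with 95% confidence limits.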

Mus musculus [7] = test: In vivo antibacterial activity against systemic infection caused by Escherichia coli Juhl in mice.; how it was run: as §2
Mus musculus [8] = test: In vivo dose(sc) inhibiting systemic infections caused by Escherichia coli Juhl in mice.; how it was run: as §2
Mus musculus [9] = test: In vivo dose(po) inhibiting systemic infections caused by Escherichia coli Juhl in mice; how it was run: as §2
Mus musculus [10] = test: In vivo dose(po) inhibiting systemic infections caused by Pseudomonas aeruginosa 5007 in mice; how it was run: as §2
Mus musculus [11] = test: In vivo dose(po) inhibiting systemic infections caused by Staphylococcus aureus NCTC 10649 in mice; how it was run: as §2
Mus musculus [12] = test: In vivo dose(sc) inhibiting systemic infections caused by Escherichia coli Juhl in mice
How it was run: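 Female CF-1 mice (~20 g) infected ip with 0.5 mL of 18-h BHI culture of E. coli Juhl diluted in 5% (w/v) hog gastric mucin to 100 times LD50 (LD50 from 10-fold dilutions, day-6 mortality, Reed-Muench). Compound dissolved in water (HCl salt) or dilute NaOH then water, given sc split equally at 1 and 5 h post-infection. 10 mice per dose, ≥3 doses. Deaths recorded 6 days; ED50 from day-6 cumulative mortality by trimmed Logit.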

Mus musculus [13] = test: In vivo dose(sc) inhibiting systemic infections caused by Pseudomonas aeruginosa 5007 in mice; how it was run: as §2
Mus musculus [14] = test: In vivo dose(sc) inhibiting systemic infections caused by Staphylococcus aureus NCTC 10649 in mice; how it was run: as §2
Mus musculus [15] = test: In vivo antibacterial activity against systemic infection caused by Pseudomonas aeruginosa 5007 in mice
Mus musculus [16] = test: In vivo antibacterial activity against systemic infection caused by Staphylococcus aureus NCTC 10649 in mice
Mus musculus [17] = test: In vivo antibacterial activity against systemic infection caused by Escherichia coli Juhl in mice; how it was run: as §2
Mus musculus [18] = test: In vivo dose(po) inhibiting systemic infections caused by Pseudomonas aeruginosa 5007 in mice.; how it was run: as §2
Mus musculus [19] = test: In vivo dose(po) inhibiting systemic infections caused by Staphylococcus aureus NCTC 10649 in mice.; how it was run: as §2
Mus musculus [20] = test: In vivo dose(sc) inhibiting systemic infections caused by Pseudomonas aeruginosa 5007 in mice.; how it was run: as §2
Mus musculus [21] = test: In vivo dose(sc) inhibiting systemic infections caused by Staphylococcus aureus NCTC 10649 in mice.; how it was run: as §2
Mus musculus [22] = test: In vivo antibacterial activity against systemic infection caused by Pseudomonas aeruginosa 5007 in mice.; how it was run: as §2
Mus musculus [23] = test: In vivo antibacterial activity against systemic infection caused by Staphylococcus aureus NCTC 10649 in mice.; how it was run: as §2
Mus musculus [24] = test: In vivo antibacterial activity against systemic infection caused by Escherichia coli juhl in mice.; how it was run: as §2

SMILES	MIC (Acinetobacter sp.) [µg/mL]	MIC (Escherichia coli) [µg/mL]	MIC (Klebsiella aerogenes) [µg/mL]	MIC (Klebsiella pneumoniae) [µg/mL]	MIC (Pseudomonas aeruginosa [1]) [µg/mL]	MIC (Pseudomonas aeruginosa [2]) [µg/mL]	MIC (Streptococcus pyogenes) [µg/mL]	MIC (Staphylococcus aureus [3]) [µg/mL]	MIC (Enterococcus faecium) [µg/mL]	MIC (Staphylococcus aureus [4]) [µg/mL]	MIC [5] [µg/mL]	ED50 (Mus musculus [6]) [mg/kg]	ED50 (Mus musculus [8]) [mg/kg]	also measured
O=C(O)c1cn(-c2ccc(F)cc2)c2nc(N3CCC(O)C3)c(F)cc2c1=O (stereo unspecified)	0.39 (≈ 1.01 µM)	0.39 (≈ 1.01 µM)	0.39 (≈ 1.01 µM)	0.1 (≈ 0.258 µM)	3.1 (≈ 8 µM)	3.1 (≈ 8 µM)	0.78 (≈ 2.01 µM)	0.05 (≈ 0.129 µM)	1.56 (≈ 4.03 µM)	0.05 (≈ 0.129 µM)	0.2 (≈ 0.516 µM)	–	–	–
CC1CN(c2nc3c(cc2F)c(=O)c(C(=O)O)cn3-c2ccc(F)cc2F)CCN1 (stereo unspecified)	0.39 (≈ 0.932 µM)	0.1 (≈ 0.239 µM)	3.1 (≈ 7.41 µM)	0.2 (≈ 0.478 µM)	1.56 (≈ 3.73 µM)	1.56 (≈ 3.73 µM)	1.56 (≈ 3.73 µM)	0.2 (≈ 0.478 µM)	3.1 (≈ 7.41 µM)	0.39 (≈ 0.932 µM)	0.78 (≈ 1.86 µM)	3.9	1.4	MIC (Mus musculus [7]): 0.1 µg/mL (≈ 0.239 µM)
O=C(O)c1cn(C2CC2)c2cc(N3CCNCC3)c(F)cc2c1=O [CIPROFLOXACIN]	1.56 (≈ 4.71 µM)	–	0.05 (≈ 0.151 µM)	0.02 (≈ 0.0604 µM)	0.1 (≈ 0.302 µM)	0.1 (≈ 0.302 µM)	0.39 (≈ 1.18 µM)	0.2 (≈ 0.604 µM)	0.2 (≈ 0.604 µM)	0.39 (≈ 1.18 µM)	0.39 (≈ 1.18 µM)	–	–	ED50 (Mus musculus [9]): 1.9 mg/kg; ED50 (Mus musculus [10]): 13.3 mg/kg; ED50 (Mus musculus [11]): 15.5 mg/kg; ED50 (Mus musculus [12]): 0.2 mg/kg; ED50 (Mus musculus [13]): 2.1 mg/kg; ED50 (Mus musculus [14]): 1.6 mg/kg; MIC (Mus musculus [15]): 0.1 µg/mL (≈ 0.302 µM); MIC (Mus musculus [16]): 0.25 µg/mL (≈ 0.754 µM); MIC (Mus musculus [17]): 0.02 µg/mL (≈ 0.0604 µM)
CN1CCN(c2cc3c(cc2F)c(=O)c(C(=O)O)cn3-c2ccc(F)cc2)CC1.Cl [DIFLOXACIN HYDROCHLORIDE]	0.78	0.2	0.78	0.1	0.78	1.56	1.56	0.2	1.56	0.2	0.39	–	–	–
CCn1cc(C(=O)O)c(=O)c2cc(F)c(N3CCNCC3)cc21 [NORFLOXACIN]	6.2 (≈ 19.4 µM)	0.1 (≈ 0.313 µM)	0.2 (≈ 0.626 µM)	0.1 (≈ 0.313 µM)	0.39 (≈ 1.22 µM)	0.39 (≈ 1.22 µM)	3.1 (≈ 9.71 µM)	0.78 (≈ 2.44 µM)	0.78 (≈ 2.44 µM)	0.78 (≈ 2.44 µM)	1.56 (≈ 4.89 µM)	–	–	–
Cl.O=C(O)c1cn(-c2ccc(F)cc2)c2cc(N3CCNCC3)c(F)cc2c1=O [SARAFLOXACIN HYDROCHLORIDE]	0.2	0.05	0.2	0.02	0.39	0.39	0.78	0.2	1.56	0.2	0.39	4.3	0.6	ED50 (Mus musculus [18]): 21.4 mg/kg; ED50 (Mus musculus [19]): 6.5 mg/kg; ED50 (Mus musculus [20]): 1.6 mg/kg; ED50 (Mus musculus [21]): 1.6 mg/kg; MIC (Mus musculus [7]): 0.05 µg/mL; MIC (Mus musculus [22]): 0.39 µg/mL; MIC (Mus musculus [23]): 0.12 µg/mL
NC1CCN(c2nc3c(cc2F)c(=O)c(C(=O)O)cn3-c2ccc(F)cc2F)C1 (stereo unspecified) [TOSUFLOXACIN]	0.1 (≈ 0.247 µM)	0.02 (≈ 0.0495 µM)	0.1 (≈ 0.247 µM)	0.02 (≈ 0.0495 µM)	0.2 (≈ 0.495 µM)	0.39 (≈ 0.965 µM)	0.2 (≈ 0.495 µM)	0.05 (≈ 0.124 µM)	0.2 (≈ 0.495 µM)	0.05 (≈ 0.124 µM)	0.1 (≈ 0.247 µM)	1.3	0.2	ED50 (Mus musculus [18]): 4.9 mg/kg; ED50 (Mus musculus [19]): 1.4 mg/kg; ED50 (Mus musculus [20]): 3.6 mg/kg; ED50 (Mus musculus [21]): 0.2 mg/kg; MIC (Mus musculus [22]): 0.2 µg/mL (≈ 0.495 µM); MIC (Mus musculus [23]): 0.03 µg/mL (≈ 0.0742 µM); MIC (Mus musculus [24]): 0.02 µg/mL (≈ 0.0495 µM)
